ChEMBL document CHEMBL2010643 (Bioorg Med Chem Lett, 2012)

Assays:
[1] = target: Serine/threonine-protein kinase PLK1 (Homo sapiens) (UniProt P53350); experiment: Inhibition of PLK1 assessed as residual activity at 1 uM relative to control
[2] = target: Mitogen-activated protein kinase 14 (Homo sapiens) (UniProt Q16539); experiment: Inhibition of p38alpha MAPK assessed as residual activity at 1 uM relative to control
Summary of the method: (§1)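 Radioactivity-based enzymatic kinase assays run across a 124-kinase profiling panel (Dundee), reporting the remaining kinase activity relative to a control.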

[3] = target: Tyrosine-protein kinase ZAP-70 (Homo sapiens) (UniProt P43403); experiment: Inhibition of ZAP70 assessed as residual activity at 1 uM relative to control
Summary of the method: as §1

[4] = target: Mitogen-activated protein kinase 13 (Homo sapiens) (UniProt O15264); experiment: Inhibition of p38delta MAPK assessed as residual activity at 1 uM relative to control
Summary of the method: as §1

[5] = target: Tyrosine-protein kinase CSK (Homo sapiens) (UniProt P41240); experiment: Inhibition of CSK assessed as residual activity at 10 uM relative to control
[6] = target: Receptor-interacting serine/threonine-protein kinase 2 (Homo sapiens) (UniProt O43353); experiment: Inhibition of RIPK2 assessed as residual activity at 10 uM relative to control
[7] = Inhibition of PKA assessed as residual activity at 1 uM relative to control
[8] = target: Tau-tubulin kinase 1 (Homo sapiens) (UniProt Q5TCY1); experiment: Inhibition of TTBK1 assessed as residual activity at 10 uM relative to control
Summary of the method: as §1

[9] = target: Protein-tyrosine kinase 6 (Homo sapiens) (UniProt Q13882); experiment: Inhibition of BRK assessed as residual activity at 1 uM relative to control
[10] = target: Serine/threonine-protein kinase 26 (Homo sapiens) (UniProt Q9P289); experiment: Inhibition of MST4 assessed as residual activity at 1 uM relative to control
Plasma = experiment: AUClast in Swiss albino mouse plasma at 1 mg/kg, iv; type: ADME, organism-based; design: time 0 - last, dose 1 mg/kg, route intravenous; conditions: in vivo
Summary of the method: (§2)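 Male Swiss Albino mice were given a single dose, either intravenous at 1 mg/kg or oral at 10 mg/kg. AUClast was measured in plasma and in brain. Half-life, plasma clearance, volume of distribution and oral bioavailability were derived from the plasma data.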

Brain = experiment: AUClast in Swiss albino mouse brain at 1 mg/kg, iv; type: ADME, organism-based; design: time 0 - last, dose 1 mg/kg, route intravenous; conditions: in vivo
Summary of the method: as §2

[11] = target: Tyrosine-protein kinase CSK (Homo sapiens) (UniProt P41240); experiment: Inhibition of CSK assessed as residual activity at 1 uM relative to control
Summary of the method: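 Standard radioactivity-based enzymatic assays were run across a 124-kinase panel (Dundee profiling), with compound at 1 µM. Kinase activity was expressed relative to control.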

Tyrosine-protein kinase CSK (Homo sapiens), sequence (P41240 2-450 limits assumed): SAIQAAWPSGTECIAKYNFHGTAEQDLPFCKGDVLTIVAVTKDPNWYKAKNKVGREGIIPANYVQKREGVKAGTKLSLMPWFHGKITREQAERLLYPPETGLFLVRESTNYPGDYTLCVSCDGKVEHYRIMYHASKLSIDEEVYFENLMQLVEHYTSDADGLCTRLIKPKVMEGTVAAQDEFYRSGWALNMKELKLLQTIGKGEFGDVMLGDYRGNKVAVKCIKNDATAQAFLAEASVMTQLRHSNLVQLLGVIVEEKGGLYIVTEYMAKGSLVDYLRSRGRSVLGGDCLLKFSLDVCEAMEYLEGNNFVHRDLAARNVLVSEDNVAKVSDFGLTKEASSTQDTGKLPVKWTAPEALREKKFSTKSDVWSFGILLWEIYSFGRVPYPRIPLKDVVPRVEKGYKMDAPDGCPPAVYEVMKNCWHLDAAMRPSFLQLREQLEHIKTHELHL
Receptor-interacting serine/threonine-protein kinase 2 (Homo sapiens), sequence (O43353 whole entry): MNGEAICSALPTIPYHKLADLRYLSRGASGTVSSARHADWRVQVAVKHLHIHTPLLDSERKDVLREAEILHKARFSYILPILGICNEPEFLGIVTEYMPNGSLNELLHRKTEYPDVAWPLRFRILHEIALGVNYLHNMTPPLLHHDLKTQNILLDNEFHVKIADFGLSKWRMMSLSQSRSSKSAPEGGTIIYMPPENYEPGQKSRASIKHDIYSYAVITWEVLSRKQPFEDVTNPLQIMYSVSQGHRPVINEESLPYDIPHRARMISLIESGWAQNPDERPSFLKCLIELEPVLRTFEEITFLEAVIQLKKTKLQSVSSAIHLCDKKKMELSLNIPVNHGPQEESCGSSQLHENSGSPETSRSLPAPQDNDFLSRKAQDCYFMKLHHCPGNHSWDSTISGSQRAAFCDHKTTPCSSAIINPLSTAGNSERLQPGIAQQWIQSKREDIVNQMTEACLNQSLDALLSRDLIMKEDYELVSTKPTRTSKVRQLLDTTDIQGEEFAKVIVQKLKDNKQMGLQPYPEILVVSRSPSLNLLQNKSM
Tau-tubulin kinase 1 (Homo sapiens), sequence (Q5TCY1 whole entry): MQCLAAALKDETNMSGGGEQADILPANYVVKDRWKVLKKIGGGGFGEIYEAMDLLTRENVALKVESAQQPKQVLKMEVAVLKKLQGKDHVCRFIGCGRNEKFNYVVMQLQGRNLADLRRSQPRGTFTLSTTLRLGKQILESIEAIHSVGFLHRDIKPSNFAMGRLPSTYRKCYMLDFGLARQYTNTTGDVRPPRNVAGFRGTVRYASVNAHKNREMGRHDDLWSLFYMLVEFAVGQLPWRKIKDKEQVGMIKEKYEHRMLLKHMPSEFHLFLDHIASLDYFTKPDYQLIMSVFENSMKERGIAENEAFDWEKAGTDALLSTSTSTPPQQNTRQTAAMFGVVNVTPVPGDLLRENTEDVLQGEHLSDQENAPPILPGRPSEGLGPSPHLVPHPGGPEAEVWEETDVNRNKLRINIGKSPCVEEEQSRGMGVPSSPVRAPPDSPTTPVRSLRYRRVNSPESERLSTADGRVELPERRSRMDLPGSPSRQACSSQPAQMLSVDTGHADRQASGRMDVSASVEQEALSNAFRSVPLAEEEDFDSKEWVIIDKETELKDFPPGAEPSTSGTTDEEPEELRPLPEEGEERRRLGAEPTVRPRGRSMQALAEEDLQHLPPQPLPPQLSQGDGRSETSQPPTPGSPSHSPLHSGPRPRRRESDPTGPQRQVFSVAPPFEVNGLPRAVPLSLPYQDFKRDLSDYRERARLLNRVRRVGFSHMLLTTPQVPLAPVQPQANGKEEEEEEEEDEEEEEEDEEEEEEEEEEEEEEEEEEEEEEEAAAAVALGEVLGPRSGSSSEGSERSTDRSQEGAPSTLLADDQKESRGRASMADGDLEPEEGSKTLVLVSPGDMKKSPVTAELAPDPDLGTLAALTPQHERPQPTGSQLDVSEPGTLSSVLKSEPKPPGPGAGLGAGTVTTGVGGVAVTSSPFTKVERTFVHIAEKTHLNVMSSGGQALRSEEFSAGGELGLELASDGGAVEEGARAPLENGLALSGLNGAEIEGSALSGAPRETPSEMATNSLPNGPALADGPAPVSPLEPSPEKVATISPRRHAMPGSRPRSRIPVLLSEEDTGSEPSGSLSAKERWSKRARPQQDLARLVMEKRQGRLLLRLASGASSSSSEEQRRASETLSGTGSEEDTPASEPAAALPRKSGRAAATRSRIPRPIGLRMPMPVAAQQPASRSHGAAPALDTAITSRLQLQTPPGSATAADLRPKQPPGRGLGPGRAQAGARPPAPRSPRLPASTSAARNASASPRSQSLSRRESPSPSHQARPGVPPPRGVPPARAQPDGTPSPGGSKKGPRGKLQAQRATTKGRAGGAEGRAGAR
Serine/threonine-protein kinase PLK1 (Homo sapiens), sequence (P53350 whole entry): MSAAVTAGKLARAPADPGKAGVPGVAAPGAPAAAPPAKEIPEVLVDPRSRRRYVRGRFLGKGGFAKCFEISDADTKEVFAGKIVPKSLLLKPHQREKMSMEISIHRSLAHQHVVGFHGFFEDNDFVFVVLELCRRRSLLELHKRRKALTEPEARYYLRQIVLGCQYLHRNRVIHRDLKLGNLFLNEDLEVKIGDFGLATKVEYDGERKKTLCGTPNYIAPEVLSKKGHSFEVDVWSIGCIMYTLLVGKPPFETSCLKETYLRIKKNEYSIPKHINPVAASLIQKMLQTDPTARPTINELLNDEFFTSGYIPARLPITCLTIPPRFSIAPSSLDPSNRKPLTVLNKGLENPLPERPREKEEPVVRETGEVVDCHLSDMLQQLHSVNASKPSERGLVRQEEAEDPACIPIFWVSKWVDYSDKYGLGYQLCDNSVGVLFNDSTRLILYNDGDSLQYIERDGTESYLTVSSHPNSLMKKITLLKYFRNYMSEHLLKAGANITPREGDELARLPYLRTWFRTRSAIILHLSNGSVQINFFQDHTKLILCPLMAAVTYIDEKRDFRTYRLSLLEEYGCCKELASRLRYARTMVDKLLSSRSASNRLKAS
Protein-tyrosine kinase 6 (Homo sapiens), sequence (Q13882 whole entry, looked up): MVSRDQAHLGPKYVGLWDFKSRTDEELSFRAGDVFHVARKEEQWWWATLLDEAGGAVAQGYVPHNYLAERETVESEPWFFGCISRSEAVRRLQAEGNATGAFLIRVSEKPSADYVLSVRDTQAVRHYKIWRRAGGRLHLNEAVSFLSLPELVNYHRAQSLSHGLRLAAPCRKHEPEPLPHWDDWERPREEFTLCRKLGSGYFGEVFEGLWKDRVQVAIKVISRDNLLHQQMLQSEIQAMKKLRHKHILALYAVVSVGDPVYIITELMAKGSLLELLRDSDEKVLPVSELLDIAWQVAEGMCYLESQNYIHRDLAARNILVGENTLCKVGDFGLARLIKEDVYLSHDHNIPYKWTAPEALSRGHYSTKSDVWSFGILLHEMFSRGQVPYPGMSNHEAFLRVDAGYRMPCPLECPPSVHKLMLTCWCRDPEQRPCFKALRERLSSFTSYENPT
Serine/threonine-protein kinase 26 (Homo sapiens), sequence (Q9P289 2-416 limits assumed): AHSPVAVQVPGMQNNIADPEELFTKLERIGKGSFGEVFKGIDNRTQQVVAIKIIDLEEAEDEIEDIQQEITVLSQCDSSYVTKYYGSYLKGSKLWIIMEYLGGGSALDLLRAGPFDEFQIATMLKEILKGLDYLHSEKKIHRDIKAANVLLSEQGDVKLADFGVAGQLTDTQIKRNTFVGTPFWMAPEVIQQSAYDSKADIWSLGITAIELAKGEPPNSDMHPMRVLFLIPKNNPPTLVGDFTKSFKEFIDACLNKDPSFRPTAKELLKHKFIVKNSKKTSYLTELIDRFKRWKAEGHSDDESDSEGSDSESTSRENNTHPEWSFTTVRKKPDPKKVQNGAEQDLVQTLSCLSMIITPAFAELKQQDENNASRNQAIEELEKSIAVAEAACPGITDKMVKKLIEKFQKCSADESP
Mitogen-activated protein kinase 13 (Homo sapiens), sequence (O15264 whole entry): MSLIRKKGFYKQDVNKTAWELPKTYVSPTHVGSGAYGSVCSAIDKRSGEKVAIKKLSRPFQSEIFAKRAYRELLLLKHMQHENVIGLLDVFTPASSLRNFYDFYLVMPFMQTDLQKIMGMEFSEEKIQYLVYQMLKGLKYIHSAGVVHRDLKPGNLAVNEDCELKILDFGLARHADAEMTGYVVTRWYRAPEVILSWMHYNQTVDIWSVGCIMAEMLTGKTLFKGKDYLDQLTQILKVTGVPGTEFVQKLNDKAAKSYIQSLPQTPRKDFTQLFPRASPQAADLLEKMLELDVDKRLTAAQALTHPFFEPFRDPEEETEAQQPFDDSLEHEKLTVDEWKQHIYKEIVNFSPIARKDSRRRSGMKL
Mitogen-activated protein kinase 14 (Homo sapiens), sequence (Q16539 whole entry): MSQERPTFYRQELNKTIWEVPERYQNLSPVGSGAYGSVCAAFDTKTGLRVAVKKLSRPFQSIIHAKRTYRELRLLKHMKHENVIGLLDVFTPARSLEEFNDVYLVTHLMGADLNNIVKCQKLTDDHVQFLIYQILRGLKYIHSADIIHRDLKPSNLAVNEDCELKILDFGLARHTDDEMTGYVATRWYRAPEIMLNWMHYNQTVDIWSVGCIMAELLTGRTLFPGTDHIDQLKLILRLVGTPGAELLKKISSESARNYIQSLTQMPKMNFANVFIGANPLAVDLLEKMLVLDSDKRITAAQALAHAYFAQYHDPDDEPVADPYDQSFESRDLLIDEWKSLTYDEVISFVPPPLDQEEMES

Activity [1]: 38%
Activity [2]: 88%
Activity [3]: 113%
Activity [4]: 94%
Activity [5]: 33%
Activity [6]: 59%
Activity [7]: 90%
Activity [8]: 101%
Activity [9]: 5%
Activity [10]: 92%
AUClast (Plasma): 772 ng·h/mL
AUClast (Brain): 1318 ng·h/mL
Activity [11]: 77%
SMILES: COc1cc(N2CCC(N3CCN(C)CC3)CC2)ccc1Nc1ncc(Cl)c(Nc2ccccc2S(=O)(=O)C(C)C)n1 [TAE-684]
